# Assay results: ChEMBL document CHEMBL3271979, “Inhibition of solid tumors by nitrosoureas. 1. Lewis lung carcinoma” (1977)
# Active and inactive are the calls of the source. No cut-off for these calls is given here.
# Experiments:
# [1] = Antitumor activity against mouse early Lewis lung carcinoma allografted in BDF1 mouse assessed as increase in host life span at 30 mg/kg, ip administered as single dose on 1 or 2 days post-tumor implantation; assay type: functional; conditions: route intraperitoneal
# Summary of the method: (§1)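 BDF1 mice (C57Blk/6 × DBA/2) implanted sc by trocar with ~40 mg Lewis lung tumor fragments from bacteriologically sterile donor tumors. Single ip dose on day 1 or 2, as a solution or suspension in water (CMC or gum acacia) or saline (HPC or Tween 80). Read-out is […]. Same-dose toxicity controls were run in nontumor-bearing mice.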
# [2] = Antitumor activity against mouse early Lewis lung carcinoma allografted in BDF1 mouse assessed as time delay in tumor growth at 45 mg/kg, ip administered as single dose on 1 or 2 days post-tumor implantation; assay type: functional; conditions: route intraperitoneal
# Summary of the method: (§2)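 BDF1 mice (C57Blk/6 × DBA/2) implanted sc by trocar with ~40 mg Lewis lung tumor fragments from bacteriologically sterile donors. A single ip dose was given on day 1 or 2, as a solution or suspension in water or saline with suspending agent, at ≤0.5 ml. Tumors were measured by caliper at least twice weekly, with weight = ab²/2. Delay was taken as the days for the tumor to reach 1 g.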
# [3] = Antitumor activity against mouse early Lewis lung carcinoma allografted in BDF1 mouse assessed as increase in host life span at 45 mg/kg, ip administered as single dose on 1 or 2 days post-tumor implantation; assay type: functional; conditions: route intraperitoneal; summary of the method: as §1
# [4] = Antitumor activity against mouse advanced Lewis lung carcinoma allografted in ip dosed BDF1 mouse assessed as increase in host lifespan administered as single dose on day 6 or 7 post-tumor implantation; assay type: functional
# Summary of the method: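 Advanced Lewis lung model: about 40 mg fragments implanted sc by trocar into BDF1 mice, and mice with tumors of about 400 mg (day 6-7) selected. Tumor weight from calipers, w = ab²/2. Agent given as one ip dose in distilled water or physiological saline. Nontumor-bearing mice received matching doses as toxicity controls.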
# [5] = test system: Mus musculus; assay: Antitumor activity against mouse advanced Lewis lung carcinoma allografted in ip dosed BDF1 mouse assessed as complete regression of established tumor administered as single dose on day 6 or 7 post-tumor implantation; assay type: functional, organism-based
# Summary of the method: (§3)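 BDF1 mice (C57Blk/6 × DBA/2) implanted sc by trocar with Lewis lung tumor fragments of about 40 mg, taken only from bacteriologically sterile donor tumors. Mice bearing tumors of about 400 mg (day 6-7) were selected. Each received a single ip dose on day 7, at or below the LD10 in normal mice. Groups were of 10 mice. Tumor weight was taken from calipers as w = ab²/2, measured at least twice weekly. Matched non-tumor mice served as toxicity controls.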
# [6] = test system: L1210; assay: Antitumor activity against mouse L1210 cells allografted in ip dosed mouse assessed as disease cure administered as single dose; assay type: functional, organism-based
# [7] = Antitumor activity against mouse early Lewis lung carcinoma allografted in BDF1 mouse assessed as time delay in tumor growth at 30 mg/kg, ip administered as single dose on 1 or 2 days post-tumor implantation; assay type: functional; conditions: route intraperitoneal; summary of the method: as §2
# [8] = Antitumor activity against mouse early Lewis lung carcinoma allografted in ip dosed BDF1 mouse assessed as disease cure administered as single dose on 1 or 2 days post-tumor implantation measured for 80 days post-drug treatment; assay type: functional
# Summary of the method: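 BDF1 mice implanted sc by trocar with ~40 mg Lewis lung fragments from sterile donor tumors. A single ip dose was given on day 1 or 2 after implant, in water or saline vehicle. Cures were scored in animals observed for at least 80 days after treatment. Drug-toxicity controls were matched non-tumor-bearing mice monitored for body weight and deaths.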
# [9] = Antitumor activity against mouse early Lewis lung carcinoma allografted in BDF1 mouse assessed as time delay in tumor growth at 34 mg/kg, ip administered as single dose on 1 or 2 days post-tumor implantation; assay type: functional; conditions: route intraperitoneal; summary of the method: as §2
# [10] = Antitumor activity against mouse early Lewis lung carcinoma allografted in BDF1 mouse assessed as increase in host life span at 34 mg/kg, ip administered as single dose on 1 or 2 days post-tumor implantation; assay type: functional; conditions: route intraperitoneal; summary of the method: as §1
# [11] = Ratio of ED50 for antitumor activity against mouse L1210 cells allografted in ip dosed mouse to LD10 for mouse
# [12] = Antitumor activity against mouse early Lewis lung carcinoma allografted in BDF1 mouse assessed as time delay in tumor growth at 26 mg/kg, ip administered as single dose on 1 or 2 days post-tumor implantation; assay type: functional; conditions: route intraperitoneal; summary of the method: as §2
# [13] = Antitumor activity against mouse advanced Lewis lung carcinoma allografted in BDF1 mouse assessed as increase in host life span at 26 mg/kg, ip administered as single dose on 7th day post-tumor implantation; assay type: functional; conditions: route intraperitoneal
# Summary of the method: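 BDF1 mice (C57Blk/6 × DBA/2) implanted sc by trocar with about 40 mg Lewis lung tumor fragments from bacteriologically sterile donors. Advanced-disease groups held tumors of about 400 mg by day 6-7, sized by caliper (w = ab²/2). Single ip injection on day 7, in water or saline vehicle, at or below the LD10 in normal mice. Tumors measured at least twice weekly.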
# [14] = Antitumor activity against mouse early Lewis lung carcinoma allografted in BDF1 mouse assessed as increase in host life span at 26 mg/kg, ip administered as single dose on 1 or 2 days post-tumor implantation; assay type: functional; conditions: route intraperitoneal; summary of the method: as §1
# [15] = test system: Mus musculus; assay: Antitumor activity against mouse advanced Lewis lung carcinoma allografted in ip dosed BDF1 mouse assessed as disease cure administered as single dose on day 6 or 7 post-tumor implantation; assay type: functional, organism-based; summary of the method: as §3
# [16] = Antitumor activity against mouse early Lewis lung carcinoma allografted in BDF1 mouse assessed as increase in host life span at 50 mg/kg, ip administered as single dose on 1 or 2 days post-tumor implantation; assay type: functional; conditions: route intraperitoneal; summary of the method: as §1
# [17] = Antitumor activity against mouse early Lewis lung carcinoma allografted in BDF1 mouse assessed as time delay in tumor growth at 50 mg/kg, ip administered as single dose on 1 or 2 days post-tumor implantation; assay type: functional; conditions: route intraperitoneal; summary of the method: as §2
# [18] = Antitumor activity against mouse early Lewis lung carcinoma allografted in BDF1 mouse assessed as time delay in tumor growth at 113 mg/kg, ip administered as single dose on 1 or 2 days post-tumor implantation; assay type: functional; conditions: route intraperitoneal
# Summary of the method: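 Sc trocar implants of about 40 mg Lewis lung fragments in BDF1 mice. A single ip injection was given on day 1 or 2, in water or physiological saline, at ≤0.5 ml. Tumor size came from caliper length and width as w = ab²/2, measured at least twice weekly. Growth delay is the extra days taken to reach 1 g, compared with untreated controls.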
# [19] = Antitumor activity against mouse early Lewis lung carcinoma allografted in BDF1 mouse assessed as increase in host life span at 113 mg/kg, ip administered as single dose on 1 or 2 days post-tumor implantation; assay type: functional; conditions: route intraperitoneal
# Summary of the method: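 Early disease: BDF1 mice carrying sc trocar implants of about 40 mg Lewis lung fragments. One ip dose given on day 1 or 2 after implant, in distilled water or saline, at ≤0.5 ml. Endpoints were % increase in life-span of dying animals and delay in days for the primary tumor to reach 1 g. Untreated controls served as reference.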
compound,measurement,setting,value
O=NN(CCCl)C(=O)N[C@H]1CC[C@@H](O)CC1,ILS at 30 mg/kg,[1],92%
same,Time,[2],18 days
same,ILS at 45 mg/kg,[3],110%
same,ILS,[4],<25%
same,inhibition,[5],inactive
same,Activity,[6],inactive
same,Time,[7],5.1 days
same,Activity,[8],10%
O=NN(CCCl)C(=O)N[C@H]1CC[C@H](CC(=O)O)CC1,Time,[9],11 days
same,ILS at 34 mg/kg,[10],23%
same,ILS,[4],>25%
same,inhibition,[5],inactive
same,Ratio,[11],0.3
same,Time,[12],10 days
same,ILS at 26 mg/kg,[13],24%
same,ILS at 26 mg/kg,[14],34%
same,Activity,[15],inactive
same,Activity,[8],>50%
C[C@@H]1CCC[C@@H](NC(=O)N(CCCl)N=O)C1 (relative stereo),ILS,[4],<25%
same,inhibition,[5],inactive
same,Ratio,[11],0.4
same,ILS at 50 mg/kg,[16],47%
same,Time,[17],4 days
same,Time,[18],6.1 days
same,ILS at 113 mg/kg,[19],50%
same,Activity,[8],10%
